Shown are actives, neighbours in structure and some others; about 2.4% of the full set was active somewhere.
PfM18AAP inh-1: blocks P. falciparum M18 aspartyl aminopeptidase; recombinant PfM18AAP, H-Glu-NHMec fluorogenic cleavage; inhibition, % at 7.35 µM; 290,000 tested, 1.2% active;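 active = inhibition above the campaign mean inhibition over all tested compounds plus 3 SD, cut at about 28% in these data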;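 note: 0% = plate median of test compound wells and 100% = 2 mM ZnCl2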
IMP-1 inh: inhibitors of Pseudomonas aeruginosa IMP-1 metallo-beta-lactamase. purified IMP-1, nitrocefin hydrolysis, epi-absorbance fluorescence. 290,000 tested, 0.45% active. inhibition, % at 5.6 µM;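 active = inhibition above the mean plus 3 SD of all compounds in the same screening run, cut at about 4.5% in these data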;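 note: 0% = IMP-1 with DMSO and 100% = DMSO wells lacking enzyme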
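assay system = purified recombinant IMP-1 metallo-beta-lactamase enzyme | schedule = 15 min preincubation plus 25 min reaction at 25 °C | signal = Epi-absorbance fluorescence, 480 nm excitation, 530 nm emission | read-out basis = percent inhibition from optical density relative to buffer-blank wells | controls = IMP-1 with DMSO as 0%, enzyme-free DMSO as 100%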
VIM-2 inhibitor: inhibitors of Pseudomonas aeruginosa VIM-2 metallo-beta-lactamase; purified VIM-2, nitrocefin hydrolysis, epi-absorbance fluorescence; 290,000 tested, 0.89% active; AID 1527; inhibition, % at 5.6 µM;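 active = inhibition above the mean of all tested compounds plus 3 SD, cutoff set per screening run, cut at about 7.5% in these data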;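 note: red hydrolysis product quenches plate fluorescence so inhibitors raise well fluorescence; 0% = enzyme with DMSO and 100% = DMSO without enzyme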
sPLA2-III inh: Inhibits HGIII-sPLA2 liposome hydrolysis, primary screen | Q9NZ20 | QFRET BODIPY PC-A2 liposome hydrolysis, fluorescence | inhibition, % at 12.2 µM | 370,000 tested, 0.56% active | AID 743126;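 active = inhibition above mean plus 3 SD of compounds lying within the high and low control bounds, cut at about 19% in these data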;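 note: 0% = median of test compound wells and 100% = no enzyme DMSO wells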
Target sequence (Q9NZ20 whole entry, looked up): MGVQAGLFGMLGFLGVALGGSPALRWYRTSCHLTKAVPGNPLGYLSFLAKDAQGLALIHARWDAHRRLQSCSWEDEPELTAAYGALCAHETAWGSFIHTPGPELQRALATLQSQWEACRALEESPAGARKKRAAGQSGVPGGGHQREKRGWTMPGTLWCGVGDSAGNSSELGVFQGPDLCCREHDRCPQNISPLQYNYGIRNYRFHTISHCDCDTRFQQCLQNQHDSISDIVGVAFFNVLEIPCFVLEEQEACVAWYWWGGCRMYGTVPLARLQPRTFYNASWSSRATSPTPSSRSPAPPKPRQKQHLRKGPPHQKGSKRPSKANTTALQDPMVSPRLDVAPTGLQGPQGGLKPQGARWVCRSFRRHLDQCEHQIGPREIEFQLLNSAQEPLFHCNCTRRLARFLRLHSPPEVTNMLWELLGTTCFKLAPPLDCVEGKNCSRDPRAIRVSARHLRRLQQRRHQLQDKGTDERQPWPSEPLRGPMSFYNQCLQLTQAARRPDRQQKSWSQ
PfM18AAP inh-2: PfM18AAP inhibition, confirmation; shares compounds with PfM18AAP inh-1; recombinant PfM18AAP, H-Glu-NHMec fluorogenic cleavage; inhibition, % at 7.35 µM; 2,400 tested, 28% active; AID 2170;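 active = mean inhibition over replicate wells above the hit cutoff set for the earlier primary screen, cut at about 29% in these data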;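 note: 0% = median of test compound wells and 100% = 2 mM ZnCl2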
CTSL1 counter: Cathepsin L (human) inhibition, confirmation | shares compounds with PfM18AAP inh-1 | purified cathepsin L1, Z-Leu-Arg-MCA fluorescence | inhibition, % at 5.96 µM | 2,400 tested, under 10 active;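 active = average inhibition across replicates above the hit cutoff set in the earlier primary screen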;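 note: 0% = median of test compound wells and 100% = Z-Phe-Ala-diazomethylketone 1 µM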
Active calls of the source: *; x = no result shown.

SMILES	PfM18AAP inh-1	IMP-1 inh	VIM-2 inhibitor	sPLA2-III inh	PfM18AAP inh-2	CTSL1 counter
CSc1ccc(/C=N\Nc2nncn2N)cc1	53*	-1	-1	-4	-16	-4
CCOc1cc(C2C(C(=O)c3ccc(C)cc3)=C(C(=O)OC)Nc3nnnn32)ccc1O (centres undefined)	57*	-3	0	-17	-25	0
O=C(NNC(=S)Nc1ccccc1)c1ccccc1[N+](=O)[O-]	6	-3	-5	9	x	x
CC(C)C(=O)N1CC[C@H]2[C@H](CCCN2Cc2ccccc2)C1	x	x	x	10	x	x
O=c1c2ccccc2nc(COc2ccccc2)n1/N=C/c1ccc(O)c(O)c1	53*	-2	-1	4	25	6
O=C1Nc2cccnc2Sc2ccccc21	-2	-1	-1	7	x	x
S=C(Nc1ccc(Oc2ccccc2)cc1)N1CCOCC1	3	-2	-1	16	x	x
CC(=O)N1CCc2c(sc(NC(=O)C3CC3)c2-c2nc3ccccc3s2)C1	34*	-4	1	-18	-29	-2
Nc1cc(OCc2ccccc2)ccc1OCc1ccccc1	x	x	x	5	x	x
Cc1cc(Br)c(NC(=O)c2ccccc2[N+](=O)[O-])cc1C	-2	-2	-1	4	x	x
Cc1cccc(S(=O)(=O)N2CCC[C@H]2C(=O)N2CCC[C@@H]2C(=O)NCc2ccccc2)c1	x	x	x	11	x	x
Cc1cccc(NC(=S)NC2CCCC2)n1	44*	-4	-4	8	-3	7
C/C(=N\Nc1nc(C)cc(-c2ccccc2)n1)c1ccc(C)o1	52*	0	1	-10	-34	-1
O=C(O)Cn1cc(/C=N/Nc2ccc([N+](=O)[O-])cn2)c2ccccc21	53*	-3	-3	1	-20	-1
CC(=O)C(C(C)=O)c1c(Cl)c(O)c(O)c2c(C(=O)c3ccccc3)coc12	55*	-3	0	9	55*	3
Oc1c(C(c2ccccc2)N2CCc3ccccc3C2)sc2ncnn12 (centres undefined)	58*	-3	-3	-32	18	2
COc1cc(NC(=O)C[n+]2ccc(C(=O)c3ccccc3)cc2)cc(OC)c1	x	x	x	-43	x	x
CC(C)CN1C(=O)[C@@]2(CC(=O)N(C)C2c2ccccc2)c2cc(-n3cc(-c4ccccc4)nn3)ccc21 (some centres undefined)	x	x	x	7	x	x
CCC(=O)Nc1ccc(NC(=O)c2cccc3c(Br)cccc23)cc1	45*	-2	-2	0	-30	1
Cn1c(N)c(C(=O)N2CCN(c3ccccc3)CC2)c(=O)n(C)c1=O	x	x	x	6	x	x
COC(=O)[C@]12C[C@H](CC(=O)NCCc3ccccc3OC)C(=O)N(Cc3cccc4ccccc34)C1=C[C@H](C(C)(C)C)O[C@@H]2C	x	x	x	-1	x	x
O=[N+]([O-])c1cc2c(cc1/C=N/n1cnnc1)OCO2	39*	-4	-2	-4	-22	-3
Cc1ccc(S(=O)(=O)NNC(=S)NC(=O)c2ccc([N+](=O)[O-])cc2)cc1	48*	-3	-5	-1	-11	9
NC(=O)C1CCN(C(=O)C(=O)c2cn(CC(=O)N3CCCC3)c3ccccc23)CC1	43*	-5	-3	4	-41	-3
CC1(C(=O)NS(=O)(=O)C2CC2)CCCN(C(=O)c2ccc(C(F)(F)F)cc2)C1 (centres undefined)	x	x	x	6	x	x
SMILES	PfM18AAP inh-1	IMP-1 inh	VIM-2 inhibitor	sPLA2-III inh	PfM18AAP inh-2	CTSL1 counter
O=C(CCCc1nc(-c2ccc(Cl)cc2)no1)NC1CCCCC1	-10	0	1	-2	x	x
COC(=O)N1CCC[C@H]1c1cccc2[nH]cc(C)c12	x	x	x	-8	x	x
O=C(CNc1ccc(Oc2ccccc2)cc1)N1CCOCC1	42*	-3	-2	0	-37	-3
Cc1occc1C(=O)NNC(=O)Nc1ccc(Cl)c(Cl)c1	23	-3	-1	6	x	x
CC(=O)ONC(=Nc1ccccc1)c1nonc1N	36*	0	1	10	-6	-46
O=Cc1ccc(/C=C2\c3ccccc3C(=O)N2c2ccccc2)o1	x	x	x	11	x	x
COc1ccc(CN(C)Cc2c(O)ccc3ccccc23)cc1	47*	-3	-2	-20	-64	-2
O=C(O)c1cccc(-c2ccc(/C=N/n3cnnc3)o2)c1	32*	-3	11*	-5	-12	7
COc1cccc(NC(=O)Nc2cccc(C(=O)O)c2)c1	-3	1	1	-1	x	x
CC1(C)CSC(C)(C)C(=O)N1	x	x	x	8	x	x
N#C/C(=C\c1ccc(O)c(O)c1)S(=O)(=O)c1ccccc1	51*	-4	-5	-3	24	5
CCCCCCCCN1CN2Cc3cc(OC)ccc3C2CS1(=O)=O (centres undefined)	x	x	x	-2	x	x
COc1cc(/C=C2/C(=O)ON=C2C)cc(Cl)c1O	32*	-8	-6	7	11	0
CCOc1ccc(C(=O)n2cnnc2N)cc1	48*	-1	-1	6	56*	1
NC(=O)C1(N2CCCCC2)CCN(C(=S)Nc2ccc(S(N)(=O)=O)cc2)CC1	33*	-6	-1	7	11	5
Cc1ccc(-n2c(SCC(=O)Nc3ccccc3-c3ccccc3)nnc2-c2cccs2)cc1	x	x	x	-8	x	x
Cc1cccc(NC(=S)NC2CCCCC2)n1	36*	-4	-1	17	8	2
CCCC(=O)NC(c1cccs1)c1cc([N+](=O)[O-])c2cccnc2c1O (centres undefined)	-11	-4	-2	3	x	x
COc1ccc(C)cc1NC(=O)Nn1cnnc1	62*	-4	-6	9	56*	-2
Cc1cc(OCC(=O)Nn2cnnc2)c(C)cc1Br	46*	0	-1	4	55*	-2
Cc1cc(C)cc(C(=O)Nc2cc3c4c(c2)CC(=O)N4CCC3)c1	x	x	x	-9	x	x
O=c1c2ccccc2sn1-c1ccccc1	56*	-4	-4	1	52*	0
CCc1nn(CCCC(=O)NC2CCCCC2C)c(=O)c2cc3occc3n12 (centres undefined)	x	x	x	-13	x	x
CN(Cc1ccccc1)C(=S)NC(=O)C1CCCCC1	3	-4	-3	11	x	x
Cc1cc(=O)[nH]c(SCC(=O)Nc2ccccc2C#N)c1C#N	38*	-3	-1	-3	-48	-3
CCc1nc(SCC(=O)Nc2cc(OC)ccc2OC)c2c(C)c(C)sc2n1	8	-2	-2	9	x	x
O=C(N/N=C/c1ccc(O)c(O)c1)NC12CC3CC(CC(C3)C1)C2	48*	-1	0	-20	13	-1
CCNC(=S)NNC(=O)c1ccccn1	11	-2	-4	4	x	x
CCn1c(SCC(=O)c2ccc(O)c(O)c2)nnc1-c1ccc(C)cc1	43*	-3	2	-1	19	-9
